How the values were obtained:
Mus musculus [1] = assay: Time of peak effect of toxicity of compound was measured by both MES and sc Met test in mice; assay type: functional
Method in brief: (§1)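 Phase II quantification in mice after ip dosing. ED50 (scMet or MES) measured at the time of peak effect. TD50 (rotorod neurologic deficit) measured at the time of peak neurologic deficit. Medians and 95% confidence limits by the Litchfield-Wilcoxon method. Protective index = TD50/ED50. Time of peak effect determined in the MES or scMet test.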

Mus musculus [2] = assay: Time of peak effect of activity of compound was measured by both MES and sc Met test in mice; assay type: functional; method in brief: as §1
Mus musculus [3] = assay: Effective dose was measured in mouse by maximal electroshock method by ip administration; assay type: functional; method in brief: as §1
Mus musculus [4] = species on record: Mus musculus; assay: animal or person
Mus musculus [5] = assay: Anticonvulsant activity was measured by rotarod toxicity test on mice at 30 min at the dose of 100 mg/kg; number of animals protected/number of animals tested, 0/8; assay type: functional
Mus musculus [6] = assay: Anticonvulsant activity was measured by subcutaneous pentylenetetrazole test on mice at 30 min at the dose of 300 mg/kg; number of animals protected/number of animals tested, 1/1; assay type: functional
Mus musculus [7] = assay: Anticonvulsant activity was measured by rotarod toxicity teston mice at 0.50 hr at the dose of 50 mg/kg; number of animals protected/number of animals tested, 0/4; assay type: functional
Mus musculus [8] = assay: Anticonvulsant activity was measured by rotarod toxicity test on mice at 4 hr at the dose of 50 mg/kg; number of animals protected/number of animals tested, 0/4; assay type: functional
Mus musculus [9] = assay: Anticonvulsant activity was measured by rotarod toxicity test on mice at 4 hr at the dose of 100 mg/kg; number of animals protected/number of animals tested, 0/4; assay type: functional
Mus musculus [10] = assay: Anticonvulsant activity was measured by maximal electroshock test on mice at 4 hr at the dose of 100 mg/kg; number of animals protected/number of animals tested, 0/3; assay type: functional
Mus musculus [11] = assay: Anticonvulsant activity was measured by rotarod toxicity test on mice at 4 hr at the dose of 300 mg/kg; number of animals protected/number of animals tested, 0/2; assay type: functional
Mus musculus [12] = assay: Anticonvulsant activity was measured by maximal electroshock test on mice at 0.25 hr at the dose of 50 mg/kg; number of animals protected/number of animals tested, 0/4; assay type: functional
Mus musculus [13] = assay: Anticonvulsant activity was measured by rotarod toxicity teston mice at 0.25 hr at the dose of 50 mg/kg; number of animals protected/number of animals tested, 0/4; assay type: functional
Mus musculus [14] = assay: Anticonvulsant activity was measured by maximal electroshock test on mice at 4 hr at the dose of 50 mg/kg; number of animals protected/number of animals tested, 0/4; assay type: functional
Mus musculus [15] = assay: Anticonvulsant activity was measured by rotarod toxicity test on mice at 30 min at the dose of 300 mg/kg; number of animals protected/number of animals tested, 4/4; assay type: functional
Mus musculus [16] = assay: Anticonvulsant activity was measured by maximal electroshock test on mice at 30 min at the dose of 300 mg/kg; number of animals protected/number of animals tested, 1/1; assay type: functional
Mus musculus [17] = assay: Anticonvulsant activity was measured by subcutaneous pentylenetetrazole test on mice at 30 min at the dose of 100 mg/kg; number of animals protected/number of animals tested, 0/1; assay type: functional
Mus musculus [18] = assay: Anticonvulsant activity was measured by rotarod toxicity test on mice at 1 hr at the dose of 50 mg/kg; number of animals protected/number of animals tested, 0/4; assay type: functional
Mus musculus [19] = assay: Anticonvulsant activity was measured by rotarod toxicity test on mice at 2 hr at the dose of 50 mg/kg; number of animals protected/number of animals tested, 0/4; assay type: functional
Mus musculus [20] = assay: Anticonvulsant activity was measured by subcutaneous pentylenetetrazole test on mice at 4 h at the dose of 300 mg/kg; number of animals protected/number of animals tested, 0/1; assay type: functional
Mus musculus [21] = assay: Anticonvulsant activity was measured by maximal electroshock test on mice at 2 hr at the dose of 50 mg/kg; number of animals protected/number of animals tested, 2/4; assay type: functional
Mus musculus [22] = assay: Anticonvulsant activity was measured by maximal electroshock test on mice at 4 hr at the dose of 300 mg/kg; number of animals protected/number of animals tested, 0/1; assay type: functional
Mus musculus [23] = assay: Anticonvulsant activity was measured by maximal electroshock test on mice at 1 hr at the dose of 50 mg/kg; number of animals protected/number of animals tested, 1/4; assay type: functional
Mus musculus [24] = assay: Anticonvulsant activity was measured by subcutaneous pentylenetetrazole test on mice at 4 hr at the dose of 100 mg/kg; number of animals protected/number of animals tested, 0/1; assay type: functional
Mus musculus [25] = assay: Anticonvulsant activity was measured by maximal electroshock test on mice at 050 hr at the dose of 50 mg/kg; number of animals protected/number of animals tested, 1/4; assay type: functional
Mus musculus [26] = assay: Anticonvulsant activity was measured by maximal electroshock test on mice at 30 min at the dose of 100 mg/kg; number of animals protected/number of animals tested, 2/3; assay type: functional
Mus musculus [27] = species on record: Mus musculus; assay: Protective index (TD50/ED50) value in MES test in mice; assay type: functional
Mus musculus [28] = species on record: Mus musculus; assay: Protective index (TD50/ED50) value in scMET test in mice; assay type: functional; method in brief: as §1
Mus musculus [29] = assay: Anticonvulsant activity was measured by subcutaneous pentylenetetrazole test on mice at 1 hr at the dose of 100 mg/kg; number of animals protected/number of animals tested 0/2; assay type: functional
Mus musculus [30] = assay: Anticonvulsant activity was measured by maximal electroshock test on mice at 0.25 hr at the dose of 100 mg/kg; number of animals protected/number of animals tested 2/2; assay type: functional
Mus musculus [31] = assay: Anticonvulsant activity was measured by subcutaneous pentylenetetrazole test on mice at 4 hr at the dose of 300 mg/kg; number of animals protected/number of animals tested 0/1; assay type: functional
Mus musculus [32] = assay: Anticonvulsant activity was measured by subcutaneous pentylenetetrazole test on mice at 0.25 hr at the dose of 100 mg/kg; number of animals protected/number of animals tested 2/2; assay type: functional
Mus musculus [33] = assay: Anticonvulsant activity was measured by maximal electroshock test on mice at 30 min at the dose of 300 mg/kg; number of animals protected/number of animals tested 1/1; assay type: functional
Mus musculus [34] = assay: Anticonvulsant activity was measured by rotarod toxicity test on mice at 0.25 hr at the dose of 100 mg/kg; number of animals protected/number of animals tested 0/4; assay type: functional
Mus musculus [35] = assay: Anticonvulsant activity was measured by subcutaneous maximal electroshock test on mice at 1 hr at the dose of 100 mg/kg; number of animals protected/number of animals tested 1/2; assay type: functional
Mus musculus [36] = assay: Anticonvulsant activity was measured by maximal electroshock test on mice at 4 h at the dose of 300 mg/kg; number of animals protected/number of animals tested 0/1; assay type: functional
Mus musculus [37] = assay: Anticonvulsant activity was measured by rotarod toxicity test on mice at 1 hr at the dose of 100 mg/kg; number of animals protected/number of animals tested 0/4; assay type: functional
Mus musculus [38] = assay: Anticonvulsant activity was measured by rotarod toxicity test on mice at 30 min at the dose of 300 mg/kg; number of animals protected/number of animals tested 4/4; assay type: functional
Mus musculus [39] = assay: Anticonvulsant activity was measured by subcutaneous pentylenetetrazole test on mice at 30 min at the dose of 300 mg/kg; number of animals protected/number of animals tested 1/1; assay type: functional
Mus musculus [40] = assay: Anticonvulsant activity was measured by rotarod toxicity test on mice at 4 h at the dose of 300 mg/kg; number of animals protected/number of animals tested 0/2; assay type: functional

With `NC(=O)N1c2ccccc2C=Cc2ccccc21` [CARBAMAZEPINE] the TPE (Mus musculus [1]) was 0.25, the TPE (Mus musculus [2]) was 0.25 and the ED50 (Mus musculus [3]) was 8.8 mg/kg.
For `CCCC(CCC)C(=O)O` [VALPROIC ACID], the ED50 (Mus musculus [4]) was 149 mg/kg, the TPE (Mus musculus [1]) was 0.25 and the TPE (Mus musculus [2]) was 0.25 toxicity.
`O=C1CC2(CCCC2)C(=O)N1OCc1ccccc1F` gave a Ratio (Mus musculus [5]) of 0, a Ratio (Mus musculus [6]) of 1 and a Ratio (Mus musculus [7]) of 0. For the same molecule, the Ratio (Mus musculus [8]) was 0, the Ratio (Mus musculus [9]) was 0 and the Ratio (Mus musculus [10]) was 0. The Ratio (Mus musculus [11]) was 0, the Ratio (Mus musculus [12]) was 0 and the Ratio (Mus musculus [13]) was 0. It also gave a Ratio (Mus musculus [14]) of 0, a Ratio (Mus musculus [15]) of 4 and a Ratio (Mus musculus [16]) of 1. It also gave a Ratio (Mus musculus [17]) of 0, a Ratio (Mus musculus [18]) of 0 and a Ratio (Mus musculus [19]) of 0. The Ratio (Mus musculus [20]) was 0, the Ratio (Mus musculus [21]) was 2 and the Ratio (Mus musculus [22]) was 0. For the same molecule, the Ratio (Mus musculus [23]) was 1, the Ratio (Mus musculus [24]) was 0 and the Ratio (Mus musculus [25]) was 1. It also gave a Ratio (Mus musculus [26]) of 2.
With `O=C1CC2(CCCC2)C(=O)N1OCc1ccccc1Br` the PI (Mus musculus [27]) was 2.3, the PI (Mus musculus [28]) was 1.7 and the Ratio (Mus musculus [29]) was 0. It also gave a Ratio (Mus musculus [30]) of 2, a Ratio (Mus musculus [31]) of 0 and a TPE (Mus musculus [1]) of 0.25. For the same molecule, the Ratio (Mus musculus [32]) was 2, the TPE (Mus musculus [2]) was 0.25 and the Ratio (Mus musculus [33]) was 1. It also gave a Ratio (Mus musculus [34]) of 0, a Ratio (Mus musculus [35]) of 1 and a Ratio (Mus musculus [36]) of 0. It also gave a Ratio (Mus musculus [37]) of 0, a Ratio (Mus musculus [38]) of 4 and a Ratio (Mus musculus [39]) of 1. The Ratio (Mus musculus [40]) was 0.
